Here are results for eleven compounds from article PMC4398657 (Bioorganic & medicinal chemistry, 2015).

Marks after values point to notes of the source that are not given here. Where only a bound is given, the exact number is not on record here.

Data set [1] deals with wild-type E. coli (AB1157). The experiment in a line: Checkerboard assay: minimum potentiation concentration. The following applies: potentiation of LVX and PIP, antibiotic not separated. The data set is classed as cell-based, Escherichia coli.
The test system of data set [2] is wild-type E. coli (AB1157). The following applies: antibacterial activity of the EPI alone; cited from earlier work.
Data set [3] relates to transmembrane proton gradient, E. coli NCM3722. The experiment in a line: LacY permease-dependent uptake and accumulation of [3H]-TMG. Particulars: concentrations up to 20 µM. The data set is classed as cell-based, Escherichia coli. A digest of the protocol: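 Whole E. coli cells take up [methyl-³H] β-D-thiogalactopyranoside through the LacY permease, and accumulation depends on proton motive force. The tracer stock was 1 mCi/ml at a specific activity of 7 Ci/mmol. Accumulated radiolabel was measured in the presence of test compound to estimate disruption of the transmembrane proton gradient.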

For data set [4], the system named is AcrB (AcrAB-TolC in E. coli). As to the kind of experiment: Cell-based assay of kinetic parameters. Also on record: species or system Escherichia coli. Particulars: manuscript in preparation.
Data set [5] in a line: Murine liver microsome stability. The data set is classed as in vitro ADME, mouse. Particulars: % remaining after 60 min at 37 °C in the presence of NADPH; 25 µM compound. A digest of the protocol: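 Pooled mouse liver microsomes (0.5 mg/mL final) with test compound at 25 µM final, in 100 mM potassium phosphate pH 7.4 and 3 mM MgCl₂, with or without 2 mM NADPH (no-NADPH as control); 1 h at 37 °C; stopped with an equal volume of acetonitrile with 0.1% TFA. Value is the compound peak-area ratio of +NADPH to no-NADPH.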

Data set [6] has as its system outer membrane of E. coli strain deficient in AcrAB (HN1159). As to the kind of experiment: Nitrocefin influx. It is filed as cell-based, Escherichia coli.

In the case of `CC1(C)Cc2c(C#N)c(SCCC#N)nc(N3CCOCC3)c2CO1` [Compound 20a], the “EPI potency / MPC4 in words” value in data set [1] is “inactive”.

Take `CC1(C)Cc2c(C#N)c(SCCc3ccccc3)nc(N3CCOCC3)c2CO1` [MBX2319, 3,3-dimethyl-5-cyano-8-morpholino-6-(phenethylthio)-3,4-dihydro-1H-pyrano[3,4-c]pyridine]: in data set [2], the MIC (commonly the least concentration at which growth counts as inhibited) is on record as ≥ 100 µM. In the case of `CC1CN(c2nc(SCCc3ccc(NC(=N)N)cc3)c(C#N)c3c2COC(C)(C)C3)CC(C)O1` (stereo not drawn) [Compound 22k, 6-(4-guanidinophenethylthio)-5-cyano-3,3-dimethyl-8-(2,6-dimethyl-4-morpholino)-3,4-dihydro-1H-pyrano[3,4-c]pyridine], in data set [1], the “EPI potency / MPC4 in words” value is reported as “submicromolar”. Further, in data set [3], the “inhibition of uptake and accumulation of 3H-TMG” value (shortened to “inhibition”) was “none of the analogs significantly inhibited uptake and accumulation”. On to `CC(=O)Nc1ccc(CCSc2nc(N3CC(C)OC(C)C3)c3c(c2C#N)CC(C)(C)OC3)cc1` (stereo not drawn) [Compound 22f, 6-(4-acetamidophenethylthio)-5-cyano-3,3-dimethyl-8-(2,6-dimethyl-4-morpholino)-3,4-dihydro-1H-pyrano[3,4-c]pyridine], for which, in data set [4], the “potency against AcrB relative to MBX2319” value is “at least 20 fold”. Also, in data set [5], the MLMS was 0 ^* %.

As to `COCCN1CCN(c2nc(SCCc3ccc(OC)cc3)c(C#N)c3c2COC(C)(C)C3)CC1` [Compound 21f], in data set [3], the “inhibition” value is “none of the analogs significantly inhibited uptake and accumulation”.

As to `CC1CN(c2nc(SCCc3ccc(NC(=O)C(F)(F)F)cc3)c(C#N)c3c2COC(C)(C)C3)CC(C)O1` (stereo not drawn) [Compound 22g, 6-[4-(2,2,2-trifluoroacetamido)phenethylthio]-5-cyano-8-(2,6-dimethylmorpholino)-3,3-dimethyl-3,4-dihydro-1H-pyrano[3,4-c]pyridine], the MLMS in data set [5] is listed as 0 ^* %. As to `COc1cccc(CCSc2nc(N3CCOCC3)c3c(c2C#N)CC(C)(C)OC3)c1` [Compound 20f], in data set [3], the “inhibition” value was “none of the analogs significantly inhibited uptake and accumulation”. The “rate of nitrocefin influx” value in data set [6] is “none of the compounds increased the rate of nitrocefin influx”. Regarding `COCCN1CCN(c2nc(SCCc3ccc(OC)c(OC)c3)c(C#N)c3c2COC(C)(C)C3)CC1` [Compound 21g], in data set [3], the “inhibition” value was “none of the analogs significantly inhibited uptake and accumulation”. With `CC1(C)Cc2c(C#N)c(SCC(=O)c3ccccc3)nc(N3CCOCC3)c2CO1` [Compound 12c], the “EPI potency / MPC4 in words” value in data set [1] is “inactive”. In the case of `C=CC(=O)Nc1ccc(CCSc2nc(N3CC(C)OC(C)C3)c3c(c2C#N)CC(C)(C)OC3)cc1` (stereo not drawn) [Compound 22i, 6-(4-acrylamidophenethylthio)-5-cyano-3,3-dimethyl-8-(2,6-dimethyl-4-morpholino)-3,4-dihydro-1H-pyrano[3,4-c]pyridine], in data set [1], the “EPI potency / MPC4 in words” value is “submicromolar”. The “inhibition” value in data set [3] is “none of the analogs significantly inhibited uptake and accumulation”. For `CC1(C)Cc2c(C#N)c(SCC(O)c3ccccc3)nc(N3CCOCC3)c2CO1` (stereo not drawn) [Compound 12d, 6-(2-hydroxy-2-phenylethylthio)-5-cyano-3,3-dimethyl-8-morpholino-3,4-dihydro-1H-pyrano[3,4-c]pyridine], the “EPI potency / MPC4 in words” value in data set [1] is “inactive”.
